Like-named read-outs stand apart in the source and are kept apart here.
What was measured:
[1] = type: in vivo, human; details: for AUC / Cmax / T1/2 / Tmax / Urine excretion, %dose: mean (range); for Urine excretion, %dose: urine 0-24 hr
Outline: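 Patients with refractory solid tumors took the capsule with water after overnight fasting. Plasma was drawn predose and at 0.5, 1, 2, 4, 6, 9, 12, 24, 32 and 48 h, then stored at −70°C. Drug was extracted into ethyl acetate and quantified by LC–ESI single-quadrupole MS (LLOQ 5 ng/ml). Parameters were noncompartmental per patient, with Cmax and Tmax as observed. Renal clearance = Ae,0–24/AUC0–24.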

[2] = tested on: patients with advanced refractory solid tumors; experiment: Toxicity assessment; type: in vivo, human
[3] = tested on: patients with refractory metastatic solid tumors; experiment: Response to therapy; type: in vivo, human
Outline: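 Patients with refractory metastatic solid tumors received oral test compound once daily (5–40 mg/day dose escalation), taken with water after overnight fasting. Dosing was initially continuous over 28-day cycles, then amended to 21 days on and 7 days off. Treatment continued until progression or toxicity. Measurable disease was assessed by RECIST, with radiographic studies at end of cycle 3 and every other cycle thereafter.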

[4] = cited from earlier work
[5] = Population pharmacokinetic analysis
[6] = 5 mg single oral dose, cycle 1 day 1, n=2
[7] = 10 mg single oral dose, cycle 1 day 1, n=6
[8] = 15 mg single oral dose, cycle 1 day 1, n=3
[9] = 20 mg single oral dose, cycle 1 day 1, n=9
[10] = 25 mg single oral dose, cycle 1 day 1, n=6
[11] = 30 mg single oral dose, cycle 1 day 1, n=8
[12] = 35 mg single oral dose, cycle 1 day 1, n=6
[13] = 40 mg single oral dose, cycle 1 day 1, n=3

Substance: (α -(3-aminophthalimido) glutarimide) [lenalidomide]
- AUC [1, 6]: 302 (257, 346) ng·hr/ml
- Cmax [1, 6]: 80 (66, 93) ng/ml
- T1/2 [1, 6]: 2.7 (2.1, 3.3) hr
- Tmax [1, 6]: 0.75 (0.5, 1) hr
- AUC [1, 7]: 571 (256–1415) ng·hr/ml
- Cmax [1, 7]: 107 (59–163) ng/ml
- T1/2 [1, 7]: 3.1 (2.4–4.2) hr
- Tmax [1, 7]: 1 (0.5– 4) hr
- AUC [1, 8]: 1090 (712–1391) ng·hr/ml
- Cmax [1, 8]: 195 (174–224) ng/ml
- Tmax [1, 8]: 2 (1–4) hr
- AUC [1, 9]: 1901 (239–4093) ng·hr/ml
- Cmax [1, 9]: 343 (64–621) ng/ml
- T1/2 [1, 9]: 3.1 (1.9–7.8) hr
- Tmax [1, 9]: 1 (0.5–6.1) hr
- AUC [1, 10]: 3820 (1081–11363) ng·hr/ml
- Cmax [1, 10]: 451 (311–631) ng/ml
- T1/2 [1, 10]: 5.3 (1.6–15.9) hr
- Tmax [1, 10]: 1.5 (0.5–8.9) hr
- AUC [1, 11]: 4040 (844–15445) ng·hr/ml
- Cmax [1, 11]: 593 (69–1315) ng/ml
- T1/2 [1, 11]: 4.0 (3.2–14.2) hr
- Tmax [1, 11]: 1.5 (0.5–6) hr
- Urine excretion, %dose ([1]; 30 mg single oral dose, n=3): 47.0 (36.3–62.0) %dose
- AUC [1, 12]: 5309 (3172–7062) ng·hr/ml
- Cmax [1, 12]: 782 (594–969) ng/ml
- T1/2 [1, 12]: 6.7 (3.7–14.5) hr
- Tmax [1, 12]: 1 (0.5–4) hr
- Urine excretion, %dose ([1]; 35 mg single oral dose, n=4): 54.6 (48.3–63.1) %dose
- AUC [1, 13]: 3926 (3281–4656) ng·hr/ml
- Cmax [1, 13]: 842 (648–1002) ng/ml
- T1/2 [1, 13]: 4.1 (1.8–6.2) hr
- Tmax [1, 13]: 1 (0.75–2) hr
- Urine excretion, %dose ([1]; 40 mg single oral dose, n=2): 44.9 (43.8, 46.0) %dose
- CL/F_renal as share of the total clearance ([1]; 9 patients): about 50%
- amount of unchanged lenalidomide excreted into urine for 24 hours ([1]; 30-40 mg dose groups): 45–55 % of dose
- mean half-life (T1/2) ([1]; across all doses 5-40 mg, oral): 3.9 h
- time of peak plasma concentration ([1]; after single oral administration): around 1 hour
- patients with dose reductions ([2]; continuous doses, 4 out of 15 patients): 27%
- Anemia, Grade 3, number of patients ([2]; continuous dosing (n=15)): 1
- Constipation, Grade 1, number of patients ([2]; continuous dosing (n=15)): 2
- Constipation, Grade 2, number of patients ([2]; continuous dosing (n=15)): 1
- Diarrhea, Grade 1, number of patients ([2]; continuous dosing (n=15)): 4
- Dizziness, Grade 1, number of patients ([2]; continuous dosing (n=15)): 3
- Dizziness, Grade 2, number of patients ([2]; continuous dosing (n=15)): 1
- Fatigue, Grade 1, number of patients ([2]; continuous dosing (n=15)): 4
- Fatigue, Grade 2, number of patients ([2]; continuous dosing (n=15)): 1
- Flatulence, Grade 1, number of patients ([2]; continuous dosing (n=15)): 3
- Hypotension, Grade 1, number of patients ([2]; continuous dosing (n=15)): 2
- Hypotension, Grade 3, number of patients ([2]; continuous dosing (n=15)): 1
- Nausea, Grade 1, number of patients ([2]; continuous dosing (n=15)): 4
- Neuropathic Sensory, Grade 1, number of patients ([2]; continuous dosing (n=15)): 4
- Neutropenia, Grade 1, number of patients ([2]; continuous dosing (n=15)): 1
- Neutropenia, Grade 2, number of patients ([2]; continuous dosing (n=15)): 3
- Neutropenia, Grade 3, number of patients ([2]; continuous dosing (n=15)): 2
- Pleural effusion, Grade 1, number of patients ([2]; continuous dosing (n=15)): 2
- Pruritus, Grade 1, number of patients ([2]; continuous dosing (n=15)): 5
- Pruritus, Grade 2, number of patients ([2]; continuous dosing (n=15)): 1
- Rash/desquamation, Grade 1, number of patients ([2]; continuous dosing (n=15)): 4
- SGPT, Grade 2, number of patients ([2]; continuous dosing (n=15)): 2
- Thrombosis, Grade 3, number of patients ([2]; continuous dosing (n=15)): 2
- Anemia, Grade 1, number of patients ([2]; intermittent dose (n=35)): 1
- Anemia, Grade 2, number of patients ([2]; intermittent dose (n=35)): 1
- Anemia, Grade 3, number of patients ([2]; intermittent dose (n=35)): 1
- Anorexia, Grade 1, number of patients ([2]; intermittent dose (n=35)): 3
- Anorexia, Grade 2, number of patients ([2]; intermittent dose (n=35)): 1
- Constipation, Grade 1, number of patients ([2]; intermittent dose (n=35)): 4
- Constipation, Grade 2, number of patients ([2]; intermittent dose (n=35)): 5
- Diarrhea, Grade 1, number of patients ([2]; intermittent dose (n=35)): 5
- Diarrhea, Grade 3, number of patients ([2]; intermittent dose (n=35)): 1
- Dizziness, Grade 1, number of patients ([2]; intermittent dose (n=35)): 8
- Dysgeusia, Grade 1, number of patients ([2]; intermittent dose (n=35)): 3
- Edema, Grade 1, number of patients ([2]; intermittent dose (n=35)): 4
- Fatigue, Grade 1, number of patients ([2]; intermittent dose (n=35)): 14
- Fever, Grade 1, number of patients ([2]; intermittent dose (n=35)): 4
- Hemolysis, Grade 2, number of patients ([2]; intermittent dose (n=35)): 1
- Hemolysis, Grade 4, number of patients ([2]; intermittent dose (n=35)): 1
- Infection, Grade 2, number of patients ([2]; intermittent dose (n=35)): 1
- Infection, Grade 3, number of patients ([2]; intermittent dose (n=35)): 2
- Insomnia, Grade 1, number of patients ([2]; intermittent dose (n=35)): 5
- Leukopenia, Grade 2, number of patients ([2]; intermittent dose (n=35)): 1
- Leukopenia, Grade 3, number of patients ([2]; intermittent dose (n=35)): 1
- Myalgia, Grade 1, number of patients ([2]; intermittent dose (n=35)): 5
- Myalgia, Grade 2, number of patients ([2]; intermittent dose (n=35)): 1
- Nausea, Grade 1, number of patients ([2]; intermittent dose (n=35)): 9
- Nausea, Grade 2, number of patients ([2]; intermittent dose (n=35)): 1
- Neutropenia, Grade 1, number of patients ([2]; intermittent dose (n=35)): 1
- Neutropenia, Grade 2, number of patients ([2]; intermittent dose (n=35)): 2
- Neutropenia, Grade 3, number of patients ([2]; intermittent dose (n=35)): 2
- Neutropenia, Grade 4, number of patients ([2]; intermittent dose (n=35)): 3
- Pleural effusion, Grade 1, number of patients ([2]; intermittent dose (n=35)): 2
- Pleural effusion, Grade 3, number of patients ([2]; intermittent dose (n=35)): 1
- Pruritus, Grade 1, number of patients ([2]; intermittent dose (n=35)): 4
- Pruritus, Grade 2, number of patients ([2]; intermittent dose (n=35)): 1
- Rash/desquamation, Grade 1, number of patients ([2]; intermittent dose (n=35)): 7
- Rash/desquamation, Grade 2, number of patients ([2]; intermittent dose (n=35)): 3
- Supraventricular arrythmia, Grade 4, number of patients ([2]; intermittent dose (n=35)): 1
- Thrombocytopenia, Grade 1, number of patients ([2]; intermittent dose (n=35)): 3
- Thrombocytopenia, Grade 3, number of patients ([2]; intermittent dose (n=35)): 2
- patients with dose reductions ([2]; intermittent doses, 7 out of 30 patients): 23%
- dose up to which lenalidomide was well tolerated ([2]; intermittent dosing schedule, 21 days on, 7 days off): up to 35 mg/day
- median time on-study of patients with stable disease ([3]; 12 patients, range 4 – 11): 5 months
- complete or partial response ([3]; 44 evaluable patients): No complete or partial response was noted
- patients with stable disease who had prostate cancer ([3]; of 12 patients with SD): 9
- unchanged lenalidomide excreted into urine, fraction of dose ([4]; healthy volunteers): two thirds
- increase of lenalidomide exposure in mild RI over normal function ([4]; patients with multiple myeloma): 56%
- interpatient variability on total lenalidomide clearance ([5]; before inclusion of CLCr in the model): 70.6%
- BSV of Tlag, Population Mean (95% CI) ([5]; final PopPK model): 30.0 (2.2 – 47.9) CV%
- BSV of V/F, Population Mean (95% CI) ([5]; final PopPK model): 33.0 (1.0 – 48.0) CV%
- BSV of ka, Population Mean (95% CI) ([5]; final PopPK model): 146 (95 – 184) CV%
- Residual error, Population Mean (95% CI) ([5]; final PopPK model): 34.0 (26.9 – 40.0) CV%
- Tlag, Population Mean (95% CI) ([5]; final PopPK model): 0.37 (0.30 – 0.43) hr
- V/F, Population Mean (95% CI) ([5]; final PopPK model): 57.8 (49.4 – 66.2) L
- ka, Population Mean (95% CI) ([5]; final PopPK model): 4.60 (0.66 – 8.54) 1/hr
- CL/F, Mild RI, Population Mean (95% CI) ([5]; final PopPK model, 50 ≤ CLCr ≤ 80 mL/min): 136 (97 – 175) ml/min
- CL/F, Normal renal function, Population Mean (95% CI) ([5]; final PopPK model, CLCr > 80 mL/min): 243 (193 – 297) ml/min
- BSV of Tlag, Bootstrap Median (95% CI) ([5]; non-parametric bootstrap): 29.1 (4.5 – 65.1) CV%
- BSV of V/F, Bootstrap Median (95% CI) ([5]; non-parametric bootstrap): 31.5 (14.5 – 52.4) CV%
- BSV of ka, Bootstrap Median (95% CI) ([5]; non-parametric bootstrap): 143 (92 – 197) CV%
- Residual error, Bootstrap Median (95% CI) ([5]; non-parametric bootstrap): 33.8 (27.4 – 40.9) CV%
- Tlag, Bootstrap Median (95% CI) ([5]; non-parametric bootstrap): 0.37 (0.25 – 0.43) hr
- V/F, Bootstrap Median (95% CI) ([5]; non-parametric bootstrap): 57.8 (51.3 – 66.7) L
- ka, Bootstrap Median (95% CI) ([5]; non-parametric bootstrap): 4.67 (2.52 – 9.19) 1/hr
- CL/F, Mild RI, Bootstrap Median (95% CI) ([5]; non-parametric bootstrap, 50 ≤ CLCr ≤ 80 mL/min): 136 (103 – 178) ml/min
- CL/F, Normal renal function, Bootstrap Median (95% CI) ([5]; non-parametric bootstrap, CLCr > 80 mL/min): 243 (202 – 297) ml/min
- dose-normalized AUC ([5]; patients with normal renal function): 75 ng·h/ml per mg
- dose-normalized AUC ([5]; renally impaired subjects (mild RI)): 167 ng·h/ml per mg

Reference: publication PMC2808857 (Journal of clinical pharmacology, 2009)
